# Screens (PubChem)
# MEX-5 binding – MEX-5 zinc finger RNA-binding disruptors – biochemical, C. elegans, fluorescence polarization, MLPCN library, primary screen | Zinc finger protein mex-5 (Caenorhabditis elegans), Q9XUB2 | activity score (negative = inhibition of binding), % at 10 µM | MEX-5/FITC-TCR2 RNA binding; active compounds read low | AID 1832, 2009 | hit rate 0.38% among 300,000;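 active = inhibition past about -25% in most replicates, and total fluorescence under double the plate's negative control median, limit read from the data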;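 also: 0% = DMSO and -100% = 5 µM competing unlabeled TCR2 RNA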
# core dimer inh – inhibitors of HCV core protein dimerization, primary screen, biochemical, TR-FRET, high-throughput. TR-FRET GST/Flag-core106 dimerization, 1536-well. inhibition, % at 5 µM. hit rate 0.33% among 300,000;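 active = inhibition above the mean of all tested compounds plus 3 SD, set per screening campaign, cut at about 45% in these data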
#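 assay system = GST-tagged and Flag-tagged HCV core protein residues 1-106 | controls = unlabelled core106 and no-GST-core106 wells | incubation = compound-protein-antibody incubation 4 h at 22.5 °C | probe or stimulus = Eu donor and XL665 acceptor anti-tag antibodies | read-out = % inhibition based on acceptor/donor emission ratio | signal = TR-FRET 671 and 617 nm emission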
# EBV gp42 block – Epstein-Barr virus gp42 inhibitors, primary screen, biochemical, uHTS, fluorescence polarization; Glycoprotein 42 (Epstein-Barr virus (strain AG876)), Q1HVG2; Fluorescence polarization binding assay, mP read-out; AID 1085, 2008; hit rate 0.42% among 220,000; inhibition, % (tested at 21.74 µM); in the data active = inhibition above about 50%
# Target sequence (Q1HVG2 whole entry, looked up): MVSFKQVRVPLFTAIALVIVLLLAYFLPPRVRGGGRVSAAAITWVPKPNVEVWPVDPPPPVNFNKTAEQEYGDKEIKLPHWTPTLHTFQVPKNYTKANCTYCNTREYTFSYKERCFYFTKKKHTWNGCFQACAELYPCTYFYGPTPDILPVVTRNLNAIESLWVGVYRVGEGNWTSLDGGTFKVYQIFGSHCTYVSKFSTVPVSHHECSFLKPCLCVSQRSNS
# NS3 helicase inh – inhibitors of HCV NS3 helicase, primary screen, biochemical, Cy5 molecular beacon fluorescence; Hepatitis C virus NS3 helicase; NS3 helicase DNA unwinding; inhibition, % at 10.9 µM; hit rate 0.56% among 290,000; AID 1800, 2009;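 active = inhibition above the mean of all tested compounds plus 3 SD, set per campaign, cut at about 35% in these data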;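 also: 0% = DMSO wells and 100% = thioflavine S control wells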
#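 System: Hepatitis C virus NS3 helicase domain fragment enzyme | Reagent: Annealed dual-labelled DNA beacon duplex, ATP-started | Compound dosing: 10.9 µM single point, 0.8% DMSO | Incubation: 1 h reaction at 25 °C, ATP-initiated | Technique: Cy5 fluorescence | Evaluation: Percent inhibition from t60/t0 fluorescence ratio | Benchmarks: Low DMSO, high thioflavine S at 110 µM | Replication: Singlicate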
# EBNA-1 inhibitor – EBNA-1 DNA-binding inhibitors, primary screen, biochemical, fluorescence polarization; AID 1950, 2009; inhibition, % at 14.8 µM; hit rate 0.34% among 300,000; in the data active = inhibition above about 28%
# ZTA DNA inh – counter-screen for EBNA-1 inhibitors: inhibitors of Epstein-Barr virus ZTA | P03206 | ZTA-DNA binding, fluorescence polarization | inhibition, % at 11 µM | hit rate 0.15% among 320,000 | AID 2234; in the data active = inhibition above about 33%
# Target sequence (P03206 whole entry, looked up): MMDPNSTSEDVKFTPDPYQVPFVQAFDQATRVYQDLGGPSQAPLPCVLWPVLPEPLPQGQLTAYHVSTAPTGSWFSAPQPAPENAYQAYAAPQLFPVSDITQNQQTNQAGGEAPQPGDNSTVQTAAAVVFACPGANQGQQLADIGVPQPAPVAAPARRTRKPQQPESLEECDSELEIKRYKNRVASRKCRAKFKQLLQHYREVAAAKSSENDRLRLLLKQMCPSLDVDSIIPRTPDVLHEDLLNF
# NS3 helicase cf – HCV NS3 helicase inhibitors, retest, confirmation, biochemical, Cy5 molecular beacon fluorescence, triplicate; hit rate 31% among 1,600; inhibition, % at 10.9 µM; NS3 helicase DNA unwinding; shares compounds with NS3 helicase inh;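 active = inhibition above the mean of all tested compounds plus 3 SD, cutoff set per campaign, cut at about 36% in these data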
# DNA FID counter – compounds displacing fluorescent DNA intercalator, artefact control for HCV NS3 helicase inhibitor project, biochemical, FID fluorescence, triplicate; DNA fluorescent intercalator displacement; shares compounds with NS3 helicase inh; hit rate 4% among 1,600; AID 1945, 2009; inhibition, % at 7.9 µM; in the data active = inhibition above about 37%;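 also: 0% = vehicle and 100% = reference compound; higher means more displacement of ethidium bromide from the DNA hairpin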
# * hit, by the source's call; · = no result given. Hits are enriched below; roughly 1.7% of the tested compounds scored in any of these assays.
SMILES,MEX-5 binding,core dimer inh,EBV gp42 block,NS3 helicase inh,EBNA-1 inhibitor,ZTA DNA inh,NS3 helicase cf,DNA FID counter
Nc1nc(-c2ccco2)c(-c2ccco2)s1,-1,40,-13,49*,1,-21,-16,18
CCCCC(CCC(=O)O)(C(=O)OCC)c1csc(Nc2ccc(OCC)cc2)n1 (stereo unspecified),2,10,-7,85*,4,6,58*,-28
Nn1c(COc2ccccc2F)nnc1SCC(=O)NC1CCCCC1,1,-1,·,·,-6,-7,·,·
Cc1ccc(C(C(=O)NC2CCCCC2)N(Cc2ccccc2)C(=O)Cc2c[nH]c3ccccc23)o1 (stereo unspecified),0,17,5,-10,-13,7,·,·
CCOc1ccccc1C(=O)Nc1ccc(S(=O)(=O)Nc2nccc(C)n2)cc1,0,3,·,13,-2,-6,·,·
Cn1c(=O)c2ccccc2n(CC(=O)N2CCCc3ccccc32)c1=O,2,-13,·,37*,-8,-10,-6,-14
COc1cccc(CNC(=O)C2Cc3ccccc3CN2C(C)=O)c1 (stereo unspecified),-2,-9,·,10,-12,1,·,·
COc1ccccc1OCCC(=O)Nc1cccc(S(=O)(=O)N2CCOCC2)c1,·,·,·,·,·,0,·,·
Cc1ccc(NC(=O)CSc2nc(O)cc(=O)n2-c2ccc(C)cc2)cc1,-1,10,·,48*,-4,-16,36*,-18
C=CCOc1ccc(Br)cc1/C=C1\NC(=S)N(C(C)=O)C1=O,-7,10,·,40*,-1,4,3,3
COC(=O)c1ccc(NC(=O)Cn2c(-c3nonc3N)nc3ccccc32)cc1,-4,6,-22,0,10,21,·,·
CC(C)CN=Cc1c(O)c([N+](=O)[O-])cc2oc3c(c12)CCCC3,-7,13,-12,46*,4,-1,12,63*
CC(=O)N(C)c1ccc(NS(=O)(=O)c2cccc3nsnc23)cc1,-3,0,·,2,-14,-12,·,·
O=C(NC(=S)Nc1cccc(S(=O)(=O)NC2=NCCC2)c1)c1cc(-c2ccco2)nc2ccccc12,1,32,9,29,-2,-6,·,·
CC(C)CC(=O)Nc1nnc(S(=O)(=O)N(C)Cc2ccco2)s1,-2,-7,·,55*,-5,-22,-3,10
Cc1ccc(C(=O)C2=C(O)C(=O)N(Cc3ccco3)C2c2ccc(N(C)C)cc2)o1 (stereo unspecified),-6,-4,·,98*,-4,3,8,-6
O=C(Nc1cccc(S(=O)(=O)N2CCCCC2)c1)C1CC(=O)N(c2ccc3c(c2)OCCO3)C1 (stereo unspecified),-1,8,·,-11,0,9,·,·
CC1CN(CC(=O)Nc2nc3ccccc3s2)CC(C)O1 (stereo unspecified),1,-4,·,2,2,-3,·,·
CCc1cc(=O)oc2c3c(cc(OCC(=O)NCCCC(=O)O)c12)OC(C)(C)CC3,0,-11,·,-6,-1,13,·,·
Cc1ccc(C(=O)N/C(=C/c2ccco2)C(=O)N2CCC(C)CC2)cc1,-1,3,·,47*,-6,-11,-19,-32
CNC(C)C#Cc1ccc2sc3cccc(OC)c3c(=O)c2c1 (stereo unspecified),-1,11,·,39*,-4,11,19,7
O=C1/C(=C\c2ccc(O)c(O)c2)SC(=S)N1Cc1ccccc1,-1,·,·,69*,·,·,59*,52*
